Measurements taken from ChEMBL document CHEMBL4616673 (J Med Chem, 2020).
Several values for one entry are separate records, joined by “and”; a condition that tells them apart may be missing. Equal values may be shown once.

Experiments:
HeLa = experiment: Antiproliferative activity against human HeLa cells assessed as reduction in cell viability measured after 48 hrs by MTT assay; format: functional, cell-based; settings: Homo sapiens, HeLa, 48 h
Raji [1] = experiment: Induction of apoptosis in human Raji cells assessed as necrotic cells at 0.063 uM measured after 48 hrs by Annexin V-FITC staining based flow cytometry (reference value: 0.21 %); format: functional
Raji [2] = experiment: Induction of apoptosis in human Raji cells assessed as late apoptotic cells at 0.063 uM measured after 48 hrs by Annexin V-FITC staining based flow cytometry (reference value: 0.7 %); format: functional
Raji [3] = experiment: Induction of apoptosis in human Raji cells assessed as necrotic cells at 0.125 uM measured after 48 hrs by Annexin V-FITC staining based flow cytometry (reference value: 0.21 %); format: functional
A-375 = experiment: Antiproliferative activity against human A375 cells assessed as reduction in cell viability measured after 48 hrs by MTT assay; format: functional, cell-based; settings: Homo sapiens, A-375, 48 h
[4] = Acute toxicity in BALB/c mouse assessed as effect on lung at 400 mg/kg, po measured on day 14 by H and E staining based light microscopic analysis; format: organism-based; settings: in vivo
How it was run: (§1)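 Female and male BALB/c mice, 6-8 weeks old, dosed orally within 24 h at up to 400 mg/kg (free compound) or 800 mg/kg (nanocrystal). At the end of treatment, heart, liver, spleen, lung and kidney were sectioned, stained with H&E and imaged by light microscopy.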

[5] = Acute toxicity in BALB/c mouse assessed as effect on kidney at 400 mg/kg, po measured on day 14 by H and E staining based light microscopic analysis; format: organism-based; settings: in vivo; how it was run: as §1
NAMALVA = experiment: Antiproliferative activity against human NAMALWA cells assessed as reduction in cell viability measured after 48 hrs by MTT assay; format: functional, cell-based; settings: Homo sapiens, NAMALVA, 48 h
Raji [6] = experiment: Cell cycle arrest in human Raji cells assessed as accumulation at S phase at 0.031 uM measured after 24 hrs by propidium iodide/RNase staining based flow cytometry (reference value: 52%); format: functional
[7] = Acute toxicity in BALB/c mouse assessed as effect on blood CREA level at 400 mg/kg, po measured on day 14; format: organism-based; settings: in vivo
How it was run: (§2)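 BALB/c mice, female and male, 6-8 weeks old, given oral doses within 24 h, up to 400 mg/kg (free compound) or 800 mg/kg (nanocrystal formulation). Watched for body weight loss, diarrhea, anorexia, skin ulcer and toxic death. Serum biochemistry panel was run at the end of treatment.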

Raji [8] = experiment: Induction of apoptosis in human Raji cells assessed as late apoptotic cells at 0.125 uM measured after 48 hrs by Annexin V-FITC staining based flow cytometry (reference value: 0.7 %); format: functional
[9] = Acute toxicity in po dosed BALB/c mouse assessed as maximum tolerated dose; format: organism-based; settings: in vivo
How it was run: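 Acute oral dose-escalation in female and male BALB/c mice, 6-8 weeks old, dosed within 24 h. MTD is the highest dose without obvious side effects: body weight loss, diarrhea, anorexia, skin ulcer or toxic death.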

[10] = Acute toxicity in BALB/c mouse assessed as effect on blood UA level at 400 mg/kg, po measured on day 14; format: organism-based; settings: in vivo; how it was run: as §2
[11] = Tmax in Sprague-Dawley rat at 25 mg/kg, po administered via gavage by LC-MS analysis; format: ADME, organism-based; settings: in vivo
How it was run: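 Male Sprague-Dawley rats, fasted overnight, jugular vein catheter for serial blood sampling. Single dose of 25 mg/kg by oral gavage or 5 mg/kg by tail-vein injection. Blood drawn at set times and spun at once for plasma, plasma drug by LC-MS. Parameters given as mean, n = 6.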

[12] = Acute toxicity in BALB/c mouse assessed as effect on blood GLU level at 800 mg/kg, po measured on day 14; format: organism-based; settings: in vivo; how it was run: as §2
[13] = Acute toxicity in BALB/c mouse assessed as effect on blood CHO1 level at 400 mg/kg, po measured on day 14; format: organism-based; settings: in vivo; how it was run: as §2
Raji [14] = experiment: Induction of apoptosis in human Raji cells assessed as live cells at 0.063 uM measured after 48 hrs by Annexin V-FITC staining based flow cytometry (reference value: 98.09 %); format: functional
[15] = biological target: Dihydroorotate dehydrogenase (quinone), mitochondrial (Homo sapiens, UniProt Q02127); experiment: Inhibition of human DHODH using dihydroorotate as substrate and CoQ10 as co-substrate preincubated for 30 mins followed by substrate addition by DCIP coupled microplate reader assay
[16] = Acute toxicity in BALB/c mouse assessed as effect on kidney at 800 mg/kg, po measured on day 14 by H and E staining based light microscopic analysis; format: organism-based; settings: in vivo; how it was run: as §1
[17] = Acute toxicity in BALB/c mouse assessed as effect on blood TP level at 400 mg/kg, po measured on day 14; format: organism-based; settings: in vivo; how it was run: as §2
[18] = Acute toxicity in BALB/c mouse assessed as effect on blood AST level at 400 mg/kg, po measured on day 14; format: organism-based; settings: in vivo; how it was run: as §2
MCF7 = experiment: Antiproliferative activity against human MCF7 cells assessed as reduction in cell viability measured after 48 hrs by MTT assay; format: functional, cell-based; settings: Homo sapiens, MCF7, 48 h
[19] = Acute toxicity in BALB/c mouse assessed as effect on blood CK level at 400 mg/kg, po measured on day 14; format: organism-based; settings: in vivo; how it was run: as §2
[20] = Acute toxicity in BALB/c mouse assessed as effect on spleen at 400 mg/kg, po measured on day 14 by H and E staining based light microscopic analysis; format: organism-based; settings: in vivo; how it was run: as §1
[21] = Half life in rat liver microsomes at 1 uM in presence of NADPH by LC-MS analysis; format: ADME, Microsome
How it was run: (§3)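 Compound at 1 μM with 0.5 mg/mL human, rat or mouse liver microsomes and 1 mM NADPH. Stopped with acetonitrile at 0, 5, 15, 30, 45, 60 and 90 min, centrifuged. Supernatant analysed by LC-MS/MS.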

[22] = Half life in human liver microsomes at 1 uM in presence of NADPH by LC-MS analysis; format: ADME, Microsome; how it was run: as §3
Raji [23] = experiment: Induction of apoptosis in human Raji cells assessed as early apoptotic cells at 0.031 uM measured after 48 hrs by Annexin V-FITC staining based flow cytometry (reference value: 1 %); format: functional
[24] = Acute toxicity in BALB/c mouse assessed as effect on lung at 800 mg/kg, po measured on day 14 by H and E staining based light microscopic analysis; format: organism-based; settings: in vivo; how it was run: as §1
[25] = Acute toxicity in BALB/c mouse assessed as effect on blood BUN level at 400 mg/kg, po measured on day 14; format: organism-based; settings: in vivo; how it was run: as §2
[26] = Acute toxicity in BALB/c mouse assessed as effect on heart at 400 mg/kg, po measured on day 14 by H and E staining based light microscopic analysis; format: organism-based; settings: in vivo; how it was run: as §1
Raji [27] = experiment: Induction of apoptosis in human Raji cells assessed as early apoptotic cells at 0.125 uM measured after 48 hrs by Annexin V-FITC staining based flow cytometry (reference value: 1 %); format: functional
[28] = Acute toxicity in BALB/c mouse assessed as effect on blood BILT level at 800 mg/kg, po measured on day 14; format: organism-based; settings: in vivo; how it was run: as §2

Chain of Dihydroorotate dehydrogenase (quinone), mitochondrial (Q02127 whole entry): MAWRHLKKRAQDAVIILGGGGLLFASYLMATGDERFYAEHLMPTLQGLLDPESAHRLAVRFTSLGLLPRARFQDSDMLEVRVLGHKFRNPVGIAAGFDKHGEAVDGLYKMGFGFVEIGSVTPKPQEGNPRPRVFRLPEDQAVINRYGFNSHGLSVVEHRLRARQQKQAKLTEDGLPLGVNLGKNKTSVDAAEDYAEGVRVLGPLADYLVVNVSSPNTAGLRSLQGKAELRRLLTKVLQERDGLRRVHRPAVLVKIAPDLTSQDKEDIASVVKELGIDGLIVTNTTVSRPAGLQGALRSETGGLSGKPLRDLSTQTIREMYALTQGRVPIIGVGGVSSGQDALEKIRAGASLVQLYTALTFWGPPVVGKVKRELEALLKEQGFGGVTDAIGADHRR

O=C1c2ccccc2C(=O)c2c1nnn2-c1cc(F)c(-c2ccccc2F)c(F)c1
IC50 (HeLa): > 10 µM
Activity (Raji [1]): 0.34%
Activity (Raji [2]): 4.26%
Activity (Raji [3]): 0.39%
IC50 (A-375): 0.02 µM
Activity [4]: Non-Toxic
Activity [5]: Non-Toxic
IC50 (NAMALVA): 0.99 µM
Activity (Raji [6]): 76.62%
Activity [7]: Non-Toxic
Activity (Raji [8]): 6.04%
MTD ([9]; BALB/c, read-out: MTD): 400 mg/kg
MTD [9]: 800 mg/kg
Activity [10]: Non-Toxic
Tmax [11]: 600 min and 1620 min
Activity [12]: Non-Toxic
Activity [13]: Non-Toxic
Activity (Raji [14]): 92.31%
IC50 [15]: 0.0045 µM
Activity [16]: Non-Toxic
Activity [17]: Non-Toxic
Activity [18]: Non-Toxic
IC50 (MCF7): 9.61 µM
Activity [19]: Non-Toxic
Activity [20]: Non-Toxic
t1/2 [21]: 19.8 min and 54 min
half-life at 1 µM ([22]; liver microsomes): 32 min
t1/2 ([22]; microsomes, 1 µM): 63 min
Activity (Raji [23]): 3.09%
Activity [24]: Non-Toxic
Activity [25]: Non-Toxic
Activity [26]: Non-Toxic
Activity (Raji [27]): 4.1%
Activity [28]: Non-Toxic
